In ChEMBL document CHEMBL6109036, “Azo derivatives of monoterpenes as anti-Helicobacter pylori agents: from synthesis to structure-based target investigation” (RSC Med Chem, 2025):
Converted amounts (≈) assume the structure as drawn.

Columns and labels:
Format in all cases: functional
Helicobacter pylori [1] = test: Anti-bacterial activity against Helicobacter pylori Clinical isolate F1 measured after 72 hrs incubation by modified broth dilution method
Helicobacter pylori [2] = test: Bactericidal activity against Helicobacter pylori Clinical isolate F1 measured after 72 hrs of incubation under microaerophilic conditions by modified broth dilution method; conditions: read-out: MBC99.9
Summary of the method: (§1)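 H. pylori (NCTC 11637, F1, 23, F4). Wells with no visible growth in the MIC assay spotted (10 μL) onto Skirrow agar. Plates incubated 72 h at 37 °C, microaerophilic, 100% humidity. MBC = concentration killing 99.9% of the initial inoculum. Triplicate, on at least three different days.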

Helicobacter pylori [3] = test: Anti-bacterial activity against Helicobacter pylori Clinical isolate 23 measured after 72 hrs incubation by modified broth dilution method
Helicobacter pylori [4] = test: Bactericidal activity against Helicobacter pylori Clinical isolate 23 measured after 72 hrs of incubation under microaerophilic conditions by modified broth dilution method; conditions: read-out: MBC99.9; summary of the method: as §1
Helicobacter pylori [5] = test: Anti-bacterial activity against Helicobacter pylori NCTC 11637 measured after 72 hrs incubation by modified broth dilution method
Helicobacter pylori [6] = test: Bactericidal activity against Helicobacter pylori NCTC 11637 measured after 72 hrs of incubation under microaerophilic conditions by modified broth dilution method; conditions: read-out: MBC99.9; summary of the method: as §1
Helicobacter pylori [7] = test: Anti-bacterial activity against Helicobacter pylori Clinical isolate F4 measured after 72 hrs incubation by modified broth dilution method
Helicobacter pylori [8] = test: Bactericidal against Helicobacter pylori Clinical isolate F4 measured after 72 hrs of incubation under microaerophilic conditions by modified broth dilution method; conditions: read-out: MBC99.9; summary of the method: as §1
Helicobacter pylori [9] = test: Anti-bacterial activity against Helicobacter pylori measured after 72 hrs incubation by modified broth dilution method
Helicobacter pylori [10] = test: Bactericidal against Helicobacter pylori measured after 72 hrs of incubation under microaerophilic conditions by modified broth dilution method
Summary of the method: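 Wells with no visible growth in the MIC assay spotted (10 μL) onto Skirrow agar. Plates incubated 72 h at 37 °C, microaerophilic, 100% humidity. Triplicate, on at least three different days.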

| Structure (SMILES) | MIC (Helicobacter pylori [1]) [µg/mL] | MBC (Helicobacter pylori [2]) [µg/mL] | MIC (Helicobacter pylori [3]) [µg/mL] | MBC (Helicobacter pylori [4]) [µg/mL] | MIC (Helicobacter pylori [5]) [µg/mL] | MBC (Helicobacter pylori [6]) [µg/mL] | MIC (Helicobacter pylori [7]) [µg/mL] | MBC (Helicobacter pylori [8]) [µg/mL] | MIC50 (Helicobacter pylori [9]) [µg/mL] | MIC90 (Helicobacter pylori [9]) [µg/mL] | MBC90 (Helicobacter pylori [10]) [µg/mL] | MBC (Helicobacter pylori [10]; Helicobacter pylori, read-out: MBC99.9) [µg/mL] |
| --- | --- | --- | --- | --- | --- | --- | --- | --- | --- | --- | --- | --- |
| C=CCc1cc(/N=N/c2ccc([N+](=O)[O-])cc2)c(O)c(OC)c1 | 64 (≈ 204 µM) | 64 (≈ 204 µM) | 128 (≈ 409 µM) | 128 (≈ 409 µM) | 64 (≈ 204 µM) | 64 (≈ 204 µM) | 64 (≈ 204 µM) | 128 (≈ 409 µM) | 64 (≈ 204 µM) | 128 (≈ 409 µM) | 128 (≈ 409 µM) | – |
| COc1ccc(/N=N/c2cc(C(C)C)c(OC(=O)N(C)C)cc2C)cc1 | 128 (≈ 360 µM) | > 128 | 64 (≈ 180 µM) | 128 (≈ 360 µM) | 128 (≈ 360 µM) | 64 (≈ 180 µM) | 64 (≈ 180 µM) | 64 (≈ 180 µM) | > 128 | 128 (≈ 360 µM) | 128 (≈ 360 µM) | – |
| CC1(C)S[C@@H]2[C@H](NC(=O)[C@H](N)c3ccc(O)cc3)C(=O)N2[C@H]1C(=O)O [AMOXICILLIN] | 0.064 (≈ 0.175 µM) | 0.064 (≈ 0.175 µM) | 0.016 (≈ 0.0438 µM) | 0.016 (≈ 0.0438 µM) | 0.016 (≈ 0.0438 µM) | 0.016 (≈ 0.0438 µM) | 0.064 (≈ 0.175 µM) | 0.064 (≈ 0.175 µM) | 0.016 (≈ 0.0438 µM) | 0.064 (≈ 0.175 µM) | 0.064 (≈ 0.175 µM) | – |
| Cc1ccccc1/N=N/c1cc(C(C)C)c(O)c(/N=N/c2ccccc2C)c1C | 128 (≈ 331 µM) | > 128 | 128 (≈ 331 µM) | > 128 | > 128 | > 128 | 128 (≈ 331 µM) | > 128 | 128 (≈ 331 µM) | > 128 | >128 | – |
| C=CCc1cc(/N=N/c2cccc([N+](=O)[O-])c2)c(O)c(OC)c1 | 128 (≈ 409 µM) | > 128 | 128 (≈ 409 µM) | 128 (≈ 409 µM) | 128 (≈ 409 µM) | 128 (≈ 409 µM) | 128 (≈ 409 µM) | 128 (≈ 409 µM) | 128 (≈ 409 µM) | > 128 | >128 | – |
| COc1cc(C=O)cc(/N=N/c2cccc(Cl)c2)c1O | 128 (≈ 440 µM) | 128 (≈ 440 µM) | 128 (≈ 440 µM) | 128 (≈ 440 µM) | 128 (≈ 440 µM) | > 128 | 128 (≈ 440 µM) | 128 (≈ 440 µM) | 128 (≈ 440 µM) | > 128 | >128 | – |
| Cc1cc(OC(=O)N(C)C)c(C(C)C)cc1/N=N/c1ccc([N+](=O)[O-])cc1 | 128 (≈ 346 µM) | 128 (≈ 346 µM) | > 128 | 128 (≈ 346 µM) | > 128 | 128 (≈ 346 µM) | 128 (≈ 346 µM) | 128 (≈ 346 µM) | > 128 | > 128 | 128 (≈ 346 µM) | – |
| COc1cc(C=O)cc(/N=N/c2ccc(C#N)cc2)c1O | 4 (≈ 14.2 µM) | 4 (≈ 14.2 µM) | 8 (≈ 28.4 µM) | 8 (≈ 28.4 µM) | 8 (≈ 28.4 µM) | 16 (≈ 56.9 µM) | 8 (≈ 28.4 µM) | 8 (≈ 28.4 µM) | 8 (≈ 28.4 µM) | 8 (≈ 28.4 µM) | 16 (≈ 56.9 µM) | – |
| COc1ccc(/N=N/c2cc(C(C)C)c(OC)cc2C)cc1 | 128 (≈ 429 µM) | > 128 | > 128 | > 128 | > 128 | > 128 | 128 (≈ 429 µM) | 128 (≈ 429 µM) | 128 (≈ 429 µM) | > 128 | >128 | – |
| C=CCc1cc(/N=N/c2ccccc2C)c(O)c(OC)c1 | 128 (≈ 453 µM) | 128 (≈ 453 µM) | 64 (≈ 227 µM) | 64 (≈ 227 µM) | 128 (≈ 453 µM) | 128 (≈ 453 µM) | 64 (≈ 227 µM) | 64 (≈ 227 µM) | 64 (≈ 227 µM) | 128 (≈ 453 µM) | 128 (≈ 453 µM) | – |
| Cc1c(/N=N/c2ccccc2Cl)cc(C(C)C)c(O)c1/N=N/c1ccccc1Cl | 128 (≈ 300 µM) | > 128 | 128 (≈ 300 µM) | > 128 | > 128 | > 128 | 128 (≈ 300 µM) | > 128 | 128 (≈ 300 µM) | > 128 | >128 | – |
| C=CCc1cccc(OC)c1O | > 128 | > 128 | > 128 | > 128 | > 128 | > 128 | > 128 | > 128 | > 128 | > 128 | – | > 128 |
| CC[C@H]1OC(=O)[C@H](C)[C@@H](O[C@H]2C[C@@](C)(OC)[C@@H](O)[C@H](C)O2)[C@H](C)[C@@H](O[C@@H]2O[C@H](C)C[C@H](N(C)C)[C@H]2O)[C@](C)(OC)C[C@@H](C)C(=O)[C@H](C)[C@@H](O)[C@]1(C)O [CLARITHROMYCIN] | 4 (≈ 5.35 µM) | 8 (≈ 10.7 µM) | 0.064 (≈ 0.0856 µM) | 0.064 (≈ 0.0856 µM) | 0.064 (≈ 0.0856 µM) | 0.064 (≈ 0.0856 µM) | > 256 | 256 (≈ 342 µM) | 0.064 (≈ 0.0856 µM) | 256 (≈ 342 µM) | – | – |
